ChEMBL document CHEMBL3861962 (Eur J Med Chem, 2016)

Columns and labels:
[1] = Retention time of the compound; format: physicochemical
[2] = Drug level in human liver microsomes treated with bosentan at 5 uM in presence of NADPH after 30 mins by LC-MS/MS analysis; format: ADME; conditions: 0.5 h
Summary of the method: (§1)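 Substrate at 5 μM final in 100 mM potassium phosphate, pH 7.4, incubated with human liver microsomes or baculovirus-expressed recombinant CYP3A4, 2D6 or 2C9. Reaction started with 1 mM NADPH and run 0, 15 and 30 min at 37 °C. Stopped with ice-cold acetonitrile containing labetalol internal standard, then centrifuged. Supernatant analysed by LC-MS/MS on a C18 column at 40 °C. Blank was enzyme without substrate.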

Cytochrome P450 3A4 [3] = target: T1, Cytochrome P450 3A4 (Homo sapiens, UniProt P08684); assay: Drug level assessed as human recombinant CYP3A4-mediated compound formation treated with bosentan at 5 uM in presence of NADPH after 30 mins by LC-MS/MS analysis; format: ADME; conditions: recombinant enzyme, 0.5 h; summary of the method: as §1
Cytochrome P450 3A4 [4] = target: T1, Cytochrome P450 3A4; assay: Drug level assessed as human recombinant CYP3A4-mediated compound formation treated with 4-(1,1,1,2,3,3,3-Heptafluoropropan-2-yl)-N-(6-(2-hydroxyethoxy)-5-(2-methoxyphenoxy)-2,2'-bipyrimidin-4-yl)benzenesulfonamide at 5 uM in presence of NADPH after 30 mins by LC-MS/MS analysis; format: ADME; conditions: recombinant enzyme, 0.5 h; summary of the method: as §1
[5] = Drug level in human liver microsomes treated with 4-(1,1,1,2,3,3,3-Heptafluoropropan-2-yl)-N-(6-(2-hydroxyethoxy)-5-(2-methoxyphenoxy)-2,2'-bipyrimidin-4-yl)benzenesulfonamide at 5 uM in presence of NADPH after 30 mins by LC-MS/MS analysis; format: ADME; conditions: 0.5 h; summary of the method: as §1
Cytochrome P450 3A4 [6] = target: T1, Cytochrome P450 3A4; assay: Drug level assessed as human recombinant CYP3A4-mediated compound formation treated with 4-(1,1,1,3,3,3-Hexafluoro-2-methoxypropan-2-yl)-N-(6-(2-hydroxyethoxy)-5-(2-methoxyphenoxy)-2,2'-bipyrimidin-4-yl)benzenesulfonamide at 5 uM in presence of NADPH after 30 mins by LC-MS/MS analysis; format: ADME; conditions: recombinant enzyme, 0.5 h; summary of the method: as §1
[7] = Drug level in human liver microsomes treated with 4-(1,1,1,3,3,3-Hexafluoro-2-methoxypropan-2-yl)-N-(6-(2-hydroxyethoxy)-5-(2-methoxyphenoxy)-2,2'-bipyrimidin-4-yl)benzenesulfonamide at 5 uM in presence of NADPH after 30 mins by LC-MS/MS analysis; format: ADME; conditions: 0.5 h; summary of the method: as §1

T1 sequence (P08684 whole entry): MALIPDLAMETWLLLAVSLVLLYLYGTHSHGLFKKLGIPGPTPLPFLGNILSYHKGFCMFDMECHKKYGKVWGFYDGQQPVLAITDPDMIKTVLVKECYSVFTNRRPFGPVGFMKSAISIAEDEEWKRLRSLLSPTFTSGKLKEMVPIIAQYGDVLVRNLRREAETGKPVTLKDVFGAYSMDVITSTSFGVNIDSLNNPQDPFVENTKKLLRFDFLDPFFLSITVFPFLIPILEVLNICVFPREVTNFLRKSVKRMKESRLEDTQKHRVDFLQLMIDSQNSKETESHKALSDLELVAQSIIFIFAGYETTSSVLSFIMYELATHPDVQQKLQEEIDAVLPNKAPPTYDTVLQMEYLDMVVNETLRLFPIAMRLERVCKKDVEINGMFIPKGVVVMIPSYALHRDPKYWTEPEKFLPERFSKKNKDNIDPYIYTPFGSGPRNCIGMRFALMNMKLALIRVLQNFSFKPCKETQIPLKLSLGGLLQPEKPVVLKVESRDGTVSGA

Row | Retention_time [1] [min] | Drug metabolism [2] | Drug metabolism (Cytochrome P450 3A4 [3]) | Drug metabolism (Cytochrome P450 3A4 [4]) | Drug metabolism [5] | Drug metabolism (Cytochrome P450 3A4 [6]) | Drug metabolism [7] | Compound
1 | 4.73 | Metabolite_Detected | Metabolite_Detected |  |  |  |  | CC(C)(C)c1ccc(S(=O)(=O)Nc2nc(-c3ncccn3)nc(OCCO)c2Oc2ccccc2O)cc1
2 | 5.27 |  |  | Metabolite_Detected | Metabolite_Detected |  |  | O=S(=O)(Nc1nc(-c2ncccn2)nc(OCCO)c1Oc1ccccc1O)c1ccc(C(F)(C(F)(F)F)C(F)(F)F)cc1
3 | 5.14 |  |  |  |  | Metabolite_Detected | Metabolite_Detected | COC(c1ccc(S(=O)(=O)Nc2nc(-c3ncccn3)nc(OCCO)c2Oc2ccccc2O)cc1)(C(F)(F)F)C(F)(F)F
4 | 5.52 |  |  |  |  |  |  | CCOc1nc(-c2ncccn2)nc(NS(=O)(=O)c2ccc(C(C)(C)C)cc2)c1Oc1ccccc1O
